Drawing on ChEMBL document CHEMBL1153612, “Synthesis and antitumor activity of novel dithiocarbamate substituted chromones” (Eur J Med Chem, 2009), this text covers IC50 for 35 compounds.

What all share (format): functional, cell-based
In one experiment the test system is SW480. As to the kind of experiment: Antiproliferative activity against human SW480 cells after 72 hrs by MTT assay. The following applies: SW480, 72 h. In short, it runs like this: (§1)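 Cells seeded at 8000 per well in 96-well plates, exposed to compound for 72 h. MTT added at 0.5 mg/mL final and incubated 4 h. Formazan dissolved in DMSO, absorbance read at 570 nm. IC50 is the concentration giving 50% reduction in cell growth, reported as the mean of three repeated experiments.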

Experiment [1] is described as follows: Antiproliferative activity against human LM7 cells after 72 hrs by MTT assay. The following applies: LM7, 72 h. In outline:
as §1

Experiment [2] can be described thus: Antiproliferative activity against human MDA-MB-435S cells after 72 hrs by MTT assay. In outline: as §1
The test system of the next experiment is HeLa. Kind of experiment: Antiproliferative activity against human HeLa cells after 72 hrs by MTT assay. In short, it runs like this:
as §1

The subject of another experiment is HEp-2. Kind of experiment: Antiproliferative activity against human Hep2 cells after 72 hrs by MTT assay. Conditions: HEp-2, 72 h. In outline:
as §1

The test system of a further experiment is MCF7. Kind of experiment: Antiproliferative activity against human MCF7 cells after 72 hrs by MTT assay. The following applies: MCF7, 72 h. In short, it runs like this:
as §1

A value given as a limit tells only on which side of the number the result lay.

With `CC(C)N(C(=S)SCc1coc2ccc(Cl)cc2c1=O)C(C)C`, the IC50 was greater than 25 µM in the experiment on SW480; greater than 25 µM in experiment [1]; greater than 25 µM in experiment [2]; greater than 25 µM with HeLa; 4.2 µM in the experiment on HEp-2.
Turning to `O=c1cc(CSC(=S)N(CCCl)CCCl)oc2ccccc12`, the IC50 is 25.1 µM in the experiment on SW480; greater than 25 µM in experiment [1]; greater than 25 µM with MCF7; 3.7 µM in experiment [2]; greater than 25 µM in the experiment with HeLa; 15.6 µM in the experiment with HEp-2.
With `O=c1c(CSC(=S)N2CCOCC2)coc2ccccc12`, the IC50 with SW480 is 5.9 µM; in experiment [1], 12 µM; with MCF7, 4 µM; in experiment [2], 3.9 µM; in the experiment on HEp-2, 4.4 µM.
As to `O=c1c(CSC(=S)N2CCN(C(c3ccc(F)cc3)c3ccc(F)cc3)CC2)coc2ccccc12`, the IC50 in the experiment on SW480 is greater than 40 µM; in experiment [1] it was greater than 25 µM; in the experiment with MCF7 it was greater than 30 µM; in experiment [2], greater than 40 µM; in the experiment on HeLa, greater than 25 µM; with HEp-2, 9.6 µM.
`O=c1c(SC(=S)N2CCCCC2)coc2ccccc12`: the IC50 was 16.3 µM in the experiment with SW480; 7.8 µM in experiment [1]; 17.4 µM in experiment [2]; 9 µM in the experiment with HeLa; 5.8 µM with HEp-2.
Turning to `O=c1cc(CSC(=S)N2CCCC2)oc2ccc(Cl)cc12`, the IC50 is greater than 25 µM with SW480; greater than 25 µM in experiment [1]; greater than 25 µM in the experiment with MCF7; greater than 25 µM in experiment [2]; greater than 40 µM in the experiment with HeLa; greater than 40 µM in the experiment with HEp-2.
For `CC(C)N(C(=S)SCc1oc2ccccc2c(=O)c1Cl)C(C)C`, the IC50 is 18.1 µM in the experiment with SW480; greater than 40 µM in experiment [1]; greater than 40 µM in the experiment with MCF7; 23.6 µM in experiment [2]; greater than 40 µM in the experiment on HeLa; 20 µM in the experiment on HEp-2.
As to `O=c1c(Cl)c(CSC(=S)N2CCOCC2)oc2ccccc12`, the IC50 in the experiment on SW480 is 1.8 µM; in experiment [1] it was 19.2 µM; in the experiment with MCF7, 11.1 µM; in experiment [2], 4.1 µM; in the experiment on HeLa, 4.5 µM; in the experiment on HEp-2, 9 µM.
Consider `O=c1cc(CSC(=S)N2CCN(c3ccccc3)CC2)oc2ccc(Cl)cc12`, for which the IC50 with SW480 was 21.2 µM; in experiment [1], 15.9 µM; in the experiment on MCF7 it was greater than 25 µM; in experiment [2], 18.6 µM; with HeLa, 25.9 µM; in the experiment with HEp-2, 15.9 µM.
Regarding `Cc1ccc2occ(CSC(=S)N3CCCC3)c(=O)c2c1`, the IC50 in the experiment with SW480 stood at 5.9 µM; in experiment [1] it was 3.4 µM; with MCF7, 41.4 µM; in experiment [2] it was 1.9 µM; in the experiment with HeLa, 4.4 µM; with HEp-2, 3.6 µM.
As for `O=c1c(CSC(=S)N2CCN(Cc3ccccc3)CC2)coc2ccccc12`, the IC50 in the experiment with SW480 was found to be 4.5 µM; in experiment [1], 19.1 µM; with MCF7, 9.6 µM; in experiment [2] it was 4.4 µM; in the experiment with HeLa, 7.9 µM; in the experiment with HEp-2, 2.9 µM.
In the case of `COc1ccc2c(=O)c(CSC(=S)N3CCCC3)coc2c1`, the IC50 in the experiment with SW480 was determined as 4.8 µM; in experiment [1] it was 6 µM; with MCF7, 34.1 µM; in experiment [2], 1.8 µM; in the experiment with HeLa, 12.1 µM; in the experiment on HEp-2, 3.1 µM.
For the compound `COc1ccc2c(=O)c(CSC(=S)N3CCOCC3)coc2c1`, the IC50 in the experiment with SW480 was 7.1 µM; in experiment [1], greater than 40 µM; in the experiment on MCF7 it was 11.8 µM; in experiment [2], greater than 40 µM; with HeLa, 9.5 µM; in the experiment with HEp-2, 4.8 µM.
With `O=c1cc(CSC(=S)N2CCCCC2)oc2ccccc12`, the IC50 in the experiment on SW480 is 13.7 µM; in experiment [1], greater than 25 µM; in the experiment on MCF7, greater than 25 µM; in experiment [2], greater than 25 µM; in the experiment with HeLa, greater than 25 µM; in the experiment on HEp-2 it was 12 µM.
On to `O=c1cc(CSC(=S)N2CCOCC2)oc2ccccc12`, for which the IC50 with SW480 is 24.4 µM; in experiment [1] it was 25.2 µM; with MCF7 it was 21 µM; in experiment [2] it was 22.2 µM; in the experiment with HeLa it was 35.6 µM; with HEp-2, greater than 25 µM.
On to `CCOC(=O)c1cc(=O)c2cc(CSC(=S)N(C)c3ccccc3)ccc2o1`, for which the IC50 with SW480 was greater than 25 µM; in experiment [1] it was greater than 25 µM; with MCF7, greater than 25 µM; in experiment [2], 13.5 µM; in the experiment on HeLa, 18.1 µM.
As for `O=c1c(CSC(=S)N2CCOCC2)coc2ccc(Cl)cc12`, the IC50 stood at 6.2 µM with SW480; 6.2 µM in experiment [1]; 8.1 µM in the experiment on MCF7; 0.6 µM in experiment [2]; 2 µM with HeLa; 0.9 µM in the experiment with HEp-2.
On to `CN1CCN(C(=S)SCc2coc3ccccc3c2=O)CC1`, for which the half-maximal inhibitory concentration (IC50) in experiment [1] came out at 17.6 µM; in the experiment with MCF7 it was 22.9 µM; in experiment [2], 2.2 µM; in the experiment on HeLa, 5.9 µM; in the experiment on HEp-2, 2.4 µM.
With `O=c1c(CSC(=S)N2CCCC2)coc2ccc(Cl)cc12`, the IC50 in the experiment with SW480 is 7.8 µM; in experiment [1], 2.6 µM; in the experiment with MCF7, 0.6 µM; in experiment [2], 6.4 µM; with HeLa, 1.3 µM; in the experiment with HEp-2 it was 2.1 µM.
For `O=c1cc(CSC(=S)N2CCCC2)oc2ccccc12`, the IC50 in the experiment on SW480 was 23.4 µM; in experiment [1], 40 µM; in the experiment with MCF7, 35.8 µM; in experiment [2], greater than 30 µM; with HeLa it was 23.1 µM; in the experiment with HEp-2, 9.1 µM.
In the case of `O=c1cc(CSC(=S)N2CCOCC2)oc2ccc(Cl)cc12`, the IC50 was greater than 25 µM in the experiment with SW480; greater than 25 µM in experiment [1]; greater than 25 µM with MCF7; greater than 25 µM in experiment [2]; 33.3 µM in the experiment with HeLa; 20.6 µM with HEp-2.
For `O=c1c(CSC(=S)N2CCCC2)coc2ccccc12`, the IC50 was 2.3 µM in the experiment on SW480; 6 µM in experiment [1]; greater than 25 µM in the experiment with MCF7; 3.8 µM in experiment [2]; greater than 25 µM in the experiment with HeLa; 3.6 µM in the experiment on HEp-2.
On to `O=c1c(CSC(=S)N2CCCCC2)coc2ccccc12`, for which the half-maximal inhibitory concentration (IC50) amounted to 1.2 µM in the experiment with SW480; 4.6 µM in experiment [1]; 1.7 µM in the experiment on MCF7; 0.47 µM in experiment [2]; 2.3 µM in the experiment with HeLa; 0.39 µM in the experiment with HEp-2.
Regarding `CC(C)N(C(=S)SCc1coc2ccccc2c1=O)C(C)C`, the IC50 was 6.8 µM in the experiment with SW480; 21.9 µM in experiment [1]; greater than 30 µM in the experiment on MCF7; 7.9 µM in experiment [2]; greater than 30 µM in the experiment on HeLa; 3 µM in the experiment on HEp-2.
Turning to `CCN(CC)C(=S)SCc1cc(=O)c2cc(Cl)ccc2o1`, the concentration for half-maximal inhibition (IC50) in the experiment on SW480 is greater than 25 µM; in experiment [1] it was 8.8 µM; in the experiment on MCF7 it was greater than 25 µM; in experiment [2], 23.5 µM; with HeLa it was 8.7 µM; with HEp-2 it was 8.8 µM.
Turning to `COc1ccc2c(=O)c(CSC(=S)N(C(C)C)C(C)C)coc2c1`, the concentration for half-maximal inhibition (IC50) was 4.8 µM with SW480; 4.7 µM in experiment [1]; greater than 40 µM with MCF7; 1.8 µM in experiment [2]; 5.4 µM with HeLa; 8.9 µM with HEp-2.
Turning to `CCOC(=O)c1cc(=O)c2cc(CSC(=S)N3CCCC3)ccc2o1`, the IC50 in the experiment with SW480 was greater than 25 µM; in experiment [1], 18 µM; with MCF7 it was greater than 25 µM; in experiment [2] it was 3.4 µM; in the experiment on HeLa, 6.6 µM; in the experiment on HEp-2, 8.9 µM.
In the case of `O=c1c(SC(=S)N2CCCC2)coc2ccc(Cl)cc12`, the IC50 in the experiment on SW480 is greater than 25 µM; in experiment [1], 24.6 µM; with MCF7, greater than 25 µM; in experiment [2], 24 µM; with HeLa, 16.3 µM; in the experiment on HEp-2 it was 26 µM.
For the compound `CCOC(=O)c1cc(=O)c2cc(CSC(=S)N(C(C)C)C(C)C)ccc2o1`, the IC50 in the experiment on SW480 was greater than 25 µM; in experiment [1] it was greater than 25 µM; in the experiment with MCF7 it was greater than 25 µM; in experiment [2] it was 8.1 µM; in the experiment on HeLa it was greater than 25 µM; in the experiment with HEp-2, 15.9 µM.
For the compound `CCOC(=O)c1cc(=O)c2cc(CSC(=S)N3CCOCC3)ccc2o1`, the 50% inhibitory concentration (IC50) (in the experiment on SW480; in experiment [1]; in the experiment with MCF7; in experiment [2]; in the experiment with HeLa; in the experiment with HEp-2) was greater than 25 µM each time.
As to `O=c1c(SC(=S)N2CCCC2)coc2ccccc12`, the IC50 is greater than 25 µM in the experiment with SW480; 12.2 µM in the experiment with MCF7; 1.9 µM in experiment [2]; 3.8 µM in the experiment on HeLa; 7.4 µM in the experiment with HEp-2.
On to `O=c1c(SC(=S)N2CCCCC2)coc2ccc(Cl)cc12`, for which the IC50 in the experiment on SW480 is greater than 25 µM; in experiment [1], greater than 25 µM; in the experiment with MCF7, greater than 25 µM; in experiment [2], 13.3 µM; in the experiment with HeLa, 8.3 µM; in the experiment on HEp-2, 12.2 µM.
As to `COc1ccc2c(=O)cc(CSC(=S)N3CCCCC3)oc2c1`, the IC50 with SW480 turned out to be 2.3 µM; in experiment [1], 5 µM; with MCF7, 10 µM; in experiment [2] it was 1.5 µM; in the experiment on HeLa, 11.9 µM; in the experiment on HEp-2, 1.5 µM.
As for `COc1ccc2c(=O)cc(CSC(=S)N(C(C)C)C(C)C)oc2c1`, the IC50 with SW480 is 7.2 µM; in experiment [1], 19.1 µM; in the experiment with MCF7 it was greater than 25 µM; in experiment [2], 22.1 µM; in the experiment on HeLa, greater than 25 µM; in the experiment on HEp-2 it was 7.6 µM.
Consider `CC(C)N(C(=S)SCc1cc(=O)c2ccccc2o1)C(C)C`, for which the IC50 was greater than 40 µM in the experiment with SW480; greater than 25 µM in experiment [1]; 31.7 µM with MCF7; greater than 40 µM in experiment [2]; 13.6 µM in the experiment with HEp-2.
